Source: PubChem BioAssay
Apaf1 activ: activates human Apaf-1 apoptosome; O14727; Apaf-1 apoptosome caspase-3 activation, DEVD-Rh110 fluorescence; active compounds read low; activity change, negative = activation, % at 20 µM; hit rate 0.31% among 330,000;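 active = activity change at or below -40% at 20 µM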
Target sequence (O14727 whole entry, looked up): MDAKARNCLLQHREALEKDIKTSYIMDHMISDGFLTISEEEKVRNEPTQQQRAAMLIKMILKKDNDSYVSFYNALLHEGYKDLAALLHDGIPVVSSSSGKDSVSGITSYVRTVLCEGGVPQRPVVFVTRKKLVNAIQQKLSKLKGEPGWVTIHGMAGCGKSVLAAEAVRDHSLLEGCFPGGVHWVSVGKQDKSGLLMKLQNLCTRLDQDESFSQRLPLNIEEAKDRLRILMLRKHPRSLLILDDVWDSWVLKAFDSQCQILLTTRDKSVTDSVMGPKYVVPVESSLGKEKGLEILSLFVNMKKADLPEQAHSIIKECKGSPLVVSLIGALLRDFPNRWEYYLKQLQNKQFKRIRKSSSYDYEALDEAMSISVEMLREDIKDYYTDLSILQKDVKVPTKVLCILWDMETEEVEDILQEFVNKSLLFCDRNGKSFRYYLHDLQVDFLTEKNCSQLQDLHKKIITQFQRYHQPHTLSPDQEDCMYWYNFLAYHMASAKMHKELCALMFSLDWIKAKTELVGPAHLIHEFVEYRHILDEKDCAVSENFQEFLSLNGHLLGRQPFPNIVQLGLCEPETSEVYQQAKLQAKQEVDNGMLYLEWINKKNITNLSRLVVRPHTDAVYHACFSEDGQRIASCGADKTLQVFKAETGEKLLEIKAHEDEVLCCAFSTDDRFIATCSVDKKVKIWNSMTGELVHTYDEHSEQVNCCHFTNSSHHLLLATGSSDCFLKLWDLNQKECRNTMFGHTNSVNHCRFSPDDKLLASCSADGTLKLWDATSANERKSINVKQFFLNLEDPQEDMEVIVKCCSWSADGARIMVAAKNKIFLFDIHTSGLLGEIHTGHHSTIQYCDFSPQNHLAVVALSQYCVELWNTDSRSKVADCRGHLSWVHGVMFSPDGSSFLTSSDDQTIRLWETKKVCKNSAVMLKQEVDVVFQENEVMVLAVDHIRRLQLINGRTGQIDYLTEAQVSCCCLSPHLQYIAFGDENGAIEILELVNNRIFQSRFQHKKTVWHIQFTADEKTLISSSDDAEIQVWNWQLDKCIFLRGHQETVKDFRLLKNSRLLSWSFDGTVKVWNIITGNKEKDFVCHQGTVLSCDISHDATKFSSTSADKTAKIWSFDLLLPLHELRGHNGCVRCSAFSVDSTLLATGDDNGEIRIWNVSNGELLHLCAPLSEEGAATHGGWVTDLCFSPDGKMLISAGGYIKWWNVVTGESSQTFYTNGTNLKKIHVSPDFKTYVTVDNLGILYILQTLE
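System: Reconstituted apoptosome of Apaf-1, cytochrome c, caspase-9, procaspase-3 | Reagent: dATP, cytochrome c, and (Z-DEVD)2-Rh110 caspase-3 substrate | Times: 30 min compound preincubation and 50 min reaction, both room temperature | Detection: Caspase-3-released Rh110 fluorescence, 540 nm emission, 480 nm excitation | Measure: Caspase-3 activity via Apaf-1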
Rh110 interf act: counter-screen for Apaf-1 activators: fluorescence interference | shares compounds with Apaf1 activ | Rh110 fluorescence interference, quenched caspase reaction, Ex480/Em540 | fluorescence interference (activity change), % at 20 µM, hits read low | 980 tested, under 10 active;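 active = mean activity change at or below -40% when tested at 20 µM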
Apaf-1 act conf: confirmation of human Apaf-1 activators; shares compounds with Apaf1 activ; reconstituted apoptosome caspase-3 activity, DEVD-Rh110 fluorescence; active compounds read low; activity change, negative = activation, % at 20 µM; hit rate 5% among 980; AID 504617;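 active = mean activity change at or below -40%, meaning activation of 40% or more, at 20 µM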
Fluor interf act: Apaf-1 activator counter-screen fluorescence artifact | shares compounds with Apaf1 activ | fluorescence interference counterscreen, Apaf-1 activator assay | EC50, µM | 55 tested, under 10 active | AID 588592; call rule not given here
Numbers stand for hits; i = inactive; nt = no result given. Only a sample is shown.

SMILES	Apaf1 activ	Rh110 interf act	Apaf-1 act conf	others
CCN(CC)S(=O)(=O)c1cccc(NC(=O)C2SC(=Nc3ccc(C)cc3C)C(C(=O)NCC3CCCO3)=C2N)c1 (stereo not given)	i	nt	nt
N[C@@H](Cc1cc(I)c(Oc2ccc(O)c(I)c2)c(I)c1)C(=O)O	i	nt	nt
CCOC(=O)c1c(C)c2c(=O)[nH]cnc2n1-c1ccccc1	i	nt	nt
COc1ccc(CN2CCC(C(=O)Nc3ccc(Oc4cccnc4)cc3)CC2)cc1	i	nt	nt
C=C(C)C(=O)Nc1cccc(C2=NOC3(C2)C[C@@H](C(N)=O)N(C(=O)/C(C)=C/C)C3)c1 (stereo not given in full)	-288	i	-120	Fluor interf act=i
Nc1ccc2nc(-c3cccc(-c4nc5ccc(N)cc5[nH]4)n3)[nH]c2c1	i	nt	nt
CC(C)(C)c1ccc(-c2nn(CCC#N)cc2/C=N/O)cc1	i	nt	nt
Oc1ccccc1/C=N/Nc1cc(N2CCCC2)nc(N2CCCC2)n1	i	nt	nt
CN(C)CCOc1ccc(-c2c(-c3ccsc3)sc3ccccc23)cc1	i	nt	nt
Cc1cccc(-n2c(N)c(C(=O)NCCN3CCOCC3)c3nc4ccccc4nc32)c1	i	nt	nt
CCn1nc(C)c(NC(=O)CCSc2nc(-c3ccco3)cc(C(F)(F)F)n2)c1C	-246	i	i
CC1=NN(c2ccc(F)cc2)C(=O)C1C(c1cccc(O)c1)c1c(C)[nH]n(-c2ccc(F)cc2)c1=O (stereo not given)	i	nt	nt
COc1cccc(NC(=O)C2CCCO2)c1 (stereo not given)	-114	i	i
CC1CCCCC1NC(=O)Cn1nnc2ccccc2c1=O (stereo not given)	-198	i	i
COc1cc(C(=O)NC(C)c2ccc(-n3ccnc3)cc2)cc(OC)c1C (stereo not given)	i	nt	nt
C=C(C)C(=O)Nc1cccc(C2=NOC3(C2)C[C@H](C(N)=O)N(C(=O)c2ccccc2C(=O)c2ccccc2)C3)c1 (stereo not given in full)	-270	i	-125	Fluor interf act=i
CN(C=[N+](C)C)c1cccc2c1C(=O)c1ccccc1C2=O	i	nt	nt
O=C1C=C(Nc2ccccc2O)c2ccccc2C1=O	i	nt	nt
COc1ccc(O[C@H]2C=C[C@@H](c3ccccc3)O[C@@H]2CO/N=C(\C)CCN2CCc3nc(-c4ccccc4)c(-c4ccccc4)cc3C2)cc1	i	nt	nt
CC1(C)Cc2ccccc2C2=NNC(=O)C2=N1	i	nt	nt
CC/C(=N/Nc1ccccc1C)c1cnnc(SC)n1	i	nt	nt
CCOC(=O)N1CCN(S(=O)(=O)N2CCCC(C(=O)NCCCN3CCCCC3CC)C2)CC1 (stereo not given)	-61	i	i
COc1ccc(CC(=O)Nc2ccc(-c3nc4cc(C)ccc4o3)c(O)c2)cc1OC	i	nt	nt
NC1=NC[C@@H](CC2CCCCC2)N1CCc1cc(C(F)(F)F)cc(C(F)(F)F)c1	i	nt	nt
COC(=O)CCC(=O)OC1(C)C(=O)C2=CN(CC3CC3)C(c3ccc(OC)cc3)=CC2=C(Br)C1=O (stereo not given)	i	nt	nt
SMILES	Apaf1 activ	Rh110 interf act	Apaf-1 act conf	others
CCN1CCN(c2ccc(S(=O)(=O)N3CCCCC3)cc2NC(=O)COc2ccc(Cl)c(C)c2)CC1	i	nt	nt
COc1ccc2[nH]c3c4c(ccc3c2c1)C(=O)C=CC4=O	i	nt	nt
CCOC(=O)c1ccc(N2CSC3=C(C#N)C(c4cccs4)CC(=O)N3C2)cc1 (stereo not given)	i	nt	nt
CC1=CC2=NC(=O)/C(=C/c3coc4ccc(Cl)cc4c3=O)C(=N)N2O1	-522	i	i
O=C1NCC(c2ccccc2)C1C(=O)N/N=C\c1ccc(-c2cccc(Cl)c2Cl)o1 (stereo not given)	i	nt	nt
Cc1cc(OCC(=O)NCCO)ccc1Cl	-53	i	i
Cc1ccc(-c2nn3c(C)nnc3c3ccccc23)cc1S(=O)(=O)NCc1ccco1	i	nt	nt
Cc1ccc(NC(=S)Nc2cccc3cnccc23)c(C)c1	i	nt	nt
O=[N+]([O-])c1cc(F)c2cccnc2c1O	i	nt	nt
CC1=CC(=Nc2c(C)n(C)n(-c3ccccc3)c2=O)C=CC1=O	i	nt	nt
COc1ccc2cc(C(=O)Nc3ccc(Cl)cc3)sc(=O)c2c1OC	-46	i	i
O=c1[nH]c(Nc2ccccc2Cl)cc2ccccc12	i	nt	nt
CCCCCCc1cc2cc(-c3nnc(-c4ccccc4O)o3)c(=O)oc2cc1O	-140	i	-43	Fluor interf act=i
C#CCOCCOCCOCCNc1nc(N2CCN(C(=O)[C@H](CCCCN)n3cc([C@@H](N)[C@H](C)CC)nn3)CC2)nc(N2CCN(C(=O)[C@H](CCC(=O)O)n3cc([C@@H](N)CCCCN)nn3)CC2)n1	i	nt	nt
Cc1noc(NS(=O)(=O)c2ccc(NC(=O)NC(C)(C(F)(F)F)C(F)(F)F)cc2)c1C	-232.2	i	i
CCCN1CCCc2cc(CN)ccc21	i	nt	nt
O=C1CC(=Nc2ccccc2)NN1c1ccccc1	i	nt	nt
Nc1ncc(Br)cc1N=Cc1ccccc1	i	nt	nt
Cc1cc(C)cc(NC(=O)C2CCN(S(C)(=O)=O)CC2)c1	-67.0	i	i
C#CCOCCOCCOCCNc1nc(N2CCN(C(=O)[C@H](CCCCN)n3cc([C@@H](N)CO)nn3)CC2)nc(N2CCN(C(=O)[C@H](Cc3cc4ccccc4[nH]3)n3cc([C@@H](N)Cc4ccc(O)cc4)nn3)CC2)n1	i	nt	nt
Cc1cccc(NC(=O)c2sc3nc4c(c(-c5cccs5)c3c2N)CN(C)CC4)c1	i	nt	nt
COc1c(Cl)cc(Cl)cc1C(=O)Nc1ccccc1N1CCN(C(C)=O)CC1	-325	i	i
C=C(C)C(=O)Nc1cccc(C2=NOC3(C2)C[C@@H](C(N)=O)N(C(=O)CC(c2ccccc2)c2ccccc2)C3)c1 (stereo not given in full)	-107	i	i
COc1cccc(C(C[N+](=O)[O-])c2c(C)[nH]n(-c3ccccc3)c2=O)c1 (stereo not given)	i	nt	nt
CN1CCN(S(=O)(=O)c2ccc(N3CCN(C(c4ccccc4)c4ccccc4)CC3)nc2)CC1	-78	i	i
SMILES	Apaf1 activ	Rh110 interf act	Apaf-1 act conf	others
CC1CN(C(=O)c2cccc(S(=O)(=O)NCc3ccccc3)c2)CC(C)O1 (stereo not given)	i	nt	nt
COCCNc1nc2nonc2nc1N(C)Cc1cccc2cnccc12	-346	i	i
CCCCc1oc2ccccc2c1C(=O)c1cc(I)c(OCCN(CC)CC)c(I)c1	i	nt	nt
COc1ccc(NS(=O)(=O)c2ccc(C)c(NC(=O)CN3C(=O)NC4(CCCC4)C3=O)c2)cc1	i	nt	nt
O=C(Nc1ccc(-c2nc3ccc(NC(=O)c4cccs4)cc3[nH]2)cc1)c1cccs1	i	nt	nt
OC(CNc1ccccc1)COc1ccc(OCC(O)CNc2ccccc2)cc1 (stereo not given)	-141	i	i
CC1CN(Cc2c(O)ccc3c2oc(=O)c2ccccc23)CC(C)O1 (stereo not given)	i	nt	nt
O=C1CCN(Cc2ccccc2)C=C1c1ccc(Cl)cc1	i	nt	nt
Cc1cccc(NC(=O)CCN2CCC(C)CC2)c1	-54	i	i
O=C(Cn1cc2c(n1)CCCC2)NCCCN1CCCC1	i	nt	nt
CSCCC(NC(=O)COc1ccccc1)C(=O)N1CCC(C(N)=O)CC1 (stereo not given)	i	nt	nt
CC(=O)[C@]1(O)Cc2c(O)c3c(c(O)c2[C@@H](O[C@H]2C[C@H](N)[C@H](O)[C@H](C)O2)C1)C(=O)c1ccccc1C3=O	i	nt	nt
CCCCCCc1cc2cc(-c3nnc(-c4cc(OC)c(OC)c(OC)c4)o3)c(=O)oc2cc1O	i	nt	nt
CCCCCCCCCn1c2c(c(=N)c3c1CCC3)CCC2	i	nt	nt
CC(=O)Nc1ccc(NC2=C/C(=N/S(=O)(=O)c3cccs3)c3ccccc3C2=O)cc1	i	nt	nt
CC(=O)c1cccc(-c2ccc3c(=O)[nH]c(Nc4ccccc4)cc3c2)c1	i	nt	nt	Fluor interf act=i
Oc1ccc2ccccc2c1C=NC12CN3CCN(CN(C3)C1)C2	i	nt	nt
